Data published in ChEMBL document CHEMBL3865847, “The synthesis and biological evaluation of alkyl and benzyl naphthyridinium analogs of eupolauridine as potential antimicrobial and cytotoxic agents” (Bioorg Med Chem, 2016).
Values joined by “and” are separate entries in the source; they are usually repeats but may differ in a detail not shown here. Identical values can stand only once.

Key:
[1] = system: Cryptococcus neoformans; assay: Antimicrobial activity against Cryptococcus neoformans ATCC 52657; type: functional
How it was run: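 Grown in mycophil broth 72 h, hemocytometer-counted, diluted to 200,000 CFU/mL. Exposed to diluted samples in 96-well plates, maximum final 50 µg/mL (DMSO up to 2.5%), incubated 30 °C. A630 readout. MIC is the lowest concentration inhibiting 80% of growth versus controls; IC50 read from concentration versus % growth graphs.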

[2] = system: Plasmodium falciparum; assay: Antimalarial activity against Plasmodium falciparum D6 infected in RBC after 48 hrs by lactate dehydrogenase assay; type: functional; conditions: D6, 48 h
How it was run: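 Parasites grown in A+ human erythrocytes in RPMI 1640 with 10% A+ human serum, 25 mM HEPES, 27 mM bicarbonate, 60 µg/mL amikacin, 37 °C under 90% N2/5% O2/5% CO2. Infected cells exposed 48 h in microtiter wells, highest concentration 4.8 µg/mL. Growth read by Malstat reagent (parasite LDH) with nitro blue tetrazolium reduction, absorbance 630 nm.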

[3] = Cytotoxicity against human SK-MEL cells assessed as cell growth inhibition after 48 hrs by neutral red dye based assay; type: functional
How it was run: (§1)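 Cells kept in RPMI-1640 with 10% bovine serum and 60 µg/mL amikacin, 37 °C, 5% CO2. Seeded at 25,000 cells/well, left 24 h to adhere. Samples diluted in RPMI added, highest final concentration 10 µg/mL. Growth measured by neutral red uptake after 48 h exposure.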

[4] = Cytotoxicity against African green monkey Vero cells assessed as cell growth inhibition at 10 ug/ml after 48 hrs by neutral red dye based assay; type: toxicity; conditions: chlorocebus sabaeus; how it was run: as §1
[5] = Inhibition of Candida albicans DNA topoisomerase 1 using pHOT1 as substrate after 30 mins by agarose gel electrophoresis
How it was run: (§2)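 Relaxation of supercoiled to relaxed DNA by TopoI measured with a commercial TopoI drug kit following kit protocol. IC50 calculated from dose-response curves of % inhibition versus concentration.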

[6] = target: T1, DNA topoisomerase 1 (Homo sapiens, UniProt P11387); assay: Inhibition of human DNA topoisomerase 1 using pHOT1 as substrate after 30 mins by agarose gel electrophoresis; how it was run: as §2
T1 sequence (P11387 whole entry): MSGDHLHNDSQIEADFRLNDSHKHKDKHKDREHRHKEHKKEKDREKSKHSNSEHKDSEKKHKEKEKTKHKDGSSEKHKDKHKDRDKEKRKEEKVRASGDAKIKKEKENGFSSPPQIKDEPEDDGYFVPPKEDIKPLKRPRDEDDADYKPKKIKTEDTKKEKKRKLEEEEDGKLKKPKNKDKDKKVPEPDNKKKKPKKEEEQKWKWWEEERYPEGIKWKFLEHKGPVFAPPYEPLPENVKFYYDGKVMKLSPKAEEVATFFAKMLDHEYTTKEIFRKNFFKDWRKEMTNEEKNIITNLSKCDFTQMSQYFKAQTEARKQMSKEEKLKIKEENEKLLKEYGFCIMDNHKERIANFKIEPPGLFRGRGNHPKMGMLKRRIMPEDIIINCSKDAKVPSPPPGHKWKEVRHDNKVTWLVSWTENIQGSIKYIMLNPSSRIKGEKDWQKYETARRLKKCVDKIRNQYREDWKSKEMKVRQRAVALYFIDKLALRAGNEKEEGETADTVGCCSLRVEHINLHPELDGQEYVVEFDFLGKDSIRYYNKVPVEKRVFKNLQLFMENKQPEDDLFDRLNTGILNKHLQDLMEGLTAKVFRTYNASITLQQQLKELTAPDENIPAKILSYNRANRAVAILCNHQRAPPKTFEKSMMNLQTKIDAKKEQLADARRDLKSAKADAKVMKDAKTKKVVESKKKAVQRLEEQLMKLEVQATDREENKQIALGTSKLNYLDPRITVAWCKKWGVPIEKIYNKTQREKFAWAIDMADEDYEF

[7] = Selectivity index, ratio of IC50 for human DNA topoisomerase 1 to IC50 for Candida albicans DNA topoisomerase 1
[8] = system: Candida albicans; assay: Antimicrobial activity against Candida albicans B311; type: functional
How it was run: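 Cultured in Sabouraud dextrose broth 24 h, counted by hemocytometer, diluted to 10,000 CFU/mL. Added to serially diluted samples in 96-well plates, top final concentration 50 µg/mL (≤2.5% DMSO), incubated 37 °C. Growth by A630. MIC is the lowest concentration giving 80% inhibition against controls; IC50 from concentration versus % growth plots.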

[9] = Cytotoxicity against human KB cells assessed as cell growth inhibition after 48 hrs by neutral red dye based assay; type: functional; how it was run: as §1
[10] = Cytotoxicity against human BT549 cells assessed as cell growth inhibition after 48 hrs by neutral red dye based assay; type: functional; conditions: BT-549, 48 h; how it was run: as §1
[11] = Cytotoxicity against human SKOV3 cells assessed as cell growth inhibition after 48 hrs by neutral red dye based assay; type: functional; conditions: SK-OV-3, 48 h; how it was run: as §1
[12] = system: Mycobacterium intracellulare; assay: Antimicrobial activity against Mycobacterium intracellulare ATCC 23068; type: functional
How it was run: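 Mycobacterium grown 72 h in Middlebrook medium with OADC supplement, diluted 1:30 in broth. Incubated at 37 °C with diluted samples in 96-well plates, highest final 50 µg/mL, DMSO at most 2.5%. Absorbance at 630 nm. MIC = lowest concentration with 80% growth inhibition relative to controls; IC50 from concentration versus % growth plots.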

Structure (SMILES)	IC50 [1] [µg/mL]	MIC80 [1] [µg/mL]	IC50 [2] [µg/mL]	IC50 [3] [µg/mL]	Activity [4]	IC50 [5] [µg/mL]	IC50 [6] [µM]	Ratio IC50 [7]	IC50 [8] [µg/mL]	MIC80 [8] [µg/mL]	IC50 [9] [µg/mL]	IC50 [10] [µg/mL]	IC50 [11] [µg/mL]	MIC80 [12] [µg/mL]
Cc1cc(C)cc(CS(=O)(=O)[O-])c1.N[n+]1ccc2ccnc3c2c1-c1ccccc1-3	19.7	50	3.2	> 10	Non-Toxic	7.5	35.8	0.5						
[Br-].c1ccc(C[n+]2ccc3cc(-c4ccccc4)nc4c3c2-c2ccccc2-4)cc1	0.95	3.12	0.04	0.7	Non-Toxic	4.3	9.75	0.98	1.5	3.12	1	1.2	0.25	
CCOC(=O)C[n+]1ccc2c3c(nc4ccccc42)-c2ccccc2-c31.[Br-]			0.56	> 10	Non-Toxic	2.3	5.7	0.96					5.9	
Cc1cc2cc[n+](Cc3ccccc3)c3c2c(n1)-c1ccccc1-3.[Br-]	0.82	1.56	0.095	4.2	Non-Toxic	11	30.8	0.92	13.3	25	> 10	3.5	1.7	
C[n+]1ccc2ccnc3c2c1-c1ccccc1-3.[I-]	10	50	0.06		Non-Toxic	10	28.9	1					> 10	
Cc1cc2cc[n+](C)c3c2c(n1)-c1ccccc1-3.[I-]	8	50	0.11		Non-Toxic	5	12.5	1.11						
Fc1ccc(C[n+]2ccc3ccnc4c3c2-c2ccccc2-4)cc1.[Br-]	0.87	3.12	0.017	6	Non-Toxic	40	127	0.8	9.33	12.5	> 10	7.5	1.5	
[Br-].c1ccc(C[n+]2ccc3c4c(nc5cc6c(cc53)OCO6)-c3ccccc3-c42)cc1	0.57	3.12	0.0094	0.55	Non-Toxic	0.52	1.11	1	5.17	12.5	1	1.3	0.6	
Fc1ccc(C[n+]2ccc3ccnc4c3c2-c2ccccc2-4)c(F)c1.[Br-]	0.58	1.56	0.015	6.2	Non-Toxic	32	109	0.71	5.33	6.25			2.8	
CCOC(=O)C[n+]1ccc2ccnc3c2c1-c1ccccc1-3.[Br-]			0.5		Non-Toxic	75	242	0.83					7.6	
[Br-].c1ccc(C[n+]2ccc3ccnc4c3c2-c2ccccc2-4)cc1	0.43	1.56	0.0225	5.4	Non-Toxic	19	101	0.5	4.17	6.25			1.5	
Fc1ccc2c(c1)-c1c3c-2nccc3cc[n+]1Cc1ccccc1.[Br-]	0.52	0.78	0.033	5.6	Non-Toxic				1.5	3.12	1.3	2.5	0.53	50
O=[N+]([O-])c1ccc(C[n+]2ccc3ccnc4c3c2-c2ccccc2-4)cc1.[Br-]	1.19	6.25	0.035	4.9	Non-Toxic	18	50	0.86			1.8	4	0.62	50
O=C(C[n+]1ccc2ccnc3c2c1-c1ccccc1-3)c1ccccc1.[Br-]	6.18	25	0.17		Non-Toxic	50	136	0.91			> 10	> 10	6	
CCN(CC)CCCC(C)Nc1ccnc2cc(Cl)ccc12 (stereo not given) [CHLOROQUINE]			< 0.02											
C[n+]1ccc2c3c(nc4ccccc42)-c2ccccc2-c31								0.83 and 1						
